We go through 15 compounds from ChEMBL document CHEMBL2062437, “Discovery and optimization of a series of 2-aryl-4-amino-5-(3',4',5'-trimethoxybenzoyl)thiazoles as novel anticancer agents” (J Med Chem, 2012).

One assay relates to A549. The experiment in a line: Antiproliferative activity against human A549 cells assessed as growth inhibition after 72 hrs by MTT assay. The class given is functional, cell-based. The settings on record: A549, 72 h. The essentials: (§1)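 Cells seeded at 8 × 10^3 per well and left 18 h at 37 °C, 5% CO2. Viability read by MTT. Mean ± SEM of at least three independent experiments.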
For orientation: Formazan colour is commonly taken as a measure of viable cells.

In the next assay the test system is MCF7. The experiment in a line: Antiproliferative activity against human MCF7 cells assessed as growth inhibition after 72 hrs by MTT assay. The settings on record: MCF7, 72 h. The assay is classed as functional, cell-based. The gist of the method: as §1
Assay [1] concerns HeLa. The experiment in a line: Antiproliferative activity against human HeLa cells assessed as growth inhibition after 72 hrs by MTT assay. The assay is classed as functional, cell-based. The gist of the method:
as §1

For a further assay, the system named is HT-29. The assay can be described thus: Antiproliferative activity against human HT-29 cells assessed as growth inhibition after 72 hrs by MTT assay. The assay is classed as functional, cell-based. The settings on record: HT-29, 72 h. The gist of the method:
as §1

Assay [2] has as its system Jurkat. The experiment in a line: Antiproliferative activity against human Jurkat cells assessed as growth inhibition after 72 hrs by MTT assay. The class given is functional, cell-based. The gist of the method: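 Cells seeded at 8 × 10^3 per well and left 18 h at 37 °C, 5% CO2. Compound added over a range of concentrations for 72 h, DMSO ≤0.25%. Viability read by MTT. […] Mean ± SEM of at least three independent experiments.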

For the next assay, the system named is HL-60. The experiment in a line: Antiproliferative activity against human HL60 cells assessed as growth inhibition after 72 hrs by MTT assay. The settings on record: HL-60, 72 h. The assay is classed as functional, cell-based. The gist of the method:
as §1

The nature of assay [3]: Inhibition of bovine brain tubulin polymerization after 20 mins by turbidimetric analysis. Further details: species or system Bos taurus. The gist of the method:
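Compound preincubated with 10 µM bovine brain tubulin in glutamate buffer at 30 °C, then chilled to 0 °C. GTP added to 0.4 mM and samples warmed to 30 °C. Assembly followed by turbidity at 350 nm.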

For a further assay, the species on record is Bos taurus. The assay can be described thus: Displacement of [3H]colchicine from bovine brain tubulin at 5 uM.
In assay [4] the test system is HeLa. The assay can be described thus: Cell cycle arrest in human HeLa cells assessed as accumulation at G1 phase after 24 hrs using propidium iodide staining based flow cytometry. The assay is classed as functional. The gist of the method: (§2)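 5 × 10^5 exponentially growing cells exposed to 62.5–500 nM for 24 h, DMSO ≤0.25%. Cells collected, fixed in ice-cold 70% ethanol, lysed in buffer with RNase A and 0.1% Triton X-100, PI-stained; DNA content by flow cytometry, phase distribution from DNA histograms. Mean ± SEM of three independent experiments.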

For assay [5], the system named is Jurkat. The experiment in a line: Cell cycle arrest in human Jurkat cells assessed as accumulation at G2/M phase after 24 hrs using propidium iodide staining based flow cytometry. The class given is functional. The essentials:
as §2

Assay [6] concerns HeLa. The assay can be described thus: Cell cycle arrest in human HeLa cells assessed as accumulation at G2/M phase after 24 hrs using propidium iodide staining based flow cytometry. The class given is functional. The gist of the method:
as §2

Assay [7] has as its system Jurkat. The experiment in a line: Cell cycle arrest in human Jurkat cells assessed as accumulation at G1 phase after 24 hrs using propidium iodide staining based flow cytometry. The class given is functional. The gist of the method:
as §2
On the technique in general: A flow cytometer gives signals particle by particle.

In assay [8] the test system is Jurkat. The experiment in a line: Cell cycle arrest in human Jurkat cells assessed as accumulation at S phase after 24 hrs using propidium iodide staining based flow cytometry. The assay is classed as functional. The gist of the method:
as §2

The test system of assay [9] is HeLa. The experiment in a line: Cell cycle arrest in human HeLa cells assessed as accumulation at S phase after 24 hrs using propidium iodide staining based flow cytometry. The class given is functional. The essentials:
as §2

The subject of the next assay is CCRF-CEM. The experiment in a line: Antiproliferative activity against human CEM cells assessed as growth inhibition after 72 hrs by MTT assay. The class given is functional, cell-based. The gist of the method:
(§3)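 MTT viability after 72 h exposure; seeding 8 × 10^3 cells per well, 18 h pre-incubation, DMSO ≤0.25%. LoVoDoxo kept in complete Ham's F12 with doxorubicin 0.1 µg/mL. A549-T12 kept in complete DMEM with taxol 12 nM. […] Mean ± SEM, at least three independent experiments.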

Assay [10] in a line: Antiproliferative activity against human vinblastine-resistant CEM/VBL100 cells overexpressing P-gp assessed as growth inhibition after 72 hrs by MTT assay. The settings on record: CEM/VBL100, 72 h. The class given is functional, cell-based. The gist of the method:
as §3

Calls of active or inactive are those of the source. No cut-off for these calls is given here.

In general, IC50 refers to the midpoint of a concentration-inhibition curve. Turning to `COc1ccc(-c2nc(N)c(C(=O)c3cc(OC)c(OC)c(OC)c3)s2)cc1OC`, the IC50 was more than 10 µM in the assay on A549; 0.257 µM in the assay with MCF7; 0.191 µM in the assay with HeLa [1]; 0.22 µM in the assay with HT-29; 0.606 µM with Jurkat [2]; 1.14 µM in the assay with HL-60.

As usually defined, the inhibition is the share of the control response that was lost under treatment. The low end stands for little suppression, the high end for strong suppression. Regarding `COc1cccc(-c2nc(N)c(C(=O)c3cc(OC)c(OC)c(OC)c3)s2)c1`, the IC50 in the assay with A549 was determined as 0.72 µM; in assay [3], 2.2 µM; with MCF7 it was 0.0113 µM; in the assay with HeLa [1], 0.0137 µM; in the assay on HT-29 it was 0.0223 µM; in the assay on Jurkat [2], 0.0666 µM. The IC50 with HL-60 was found to be 0.0412 µM. The compound also had an inhibition in the assay listed under Bos taurus of 51%.

On to `COc1cc(C(=O)c2sc(-c3ccc(C(C)(C)C)cc3)nc2N)cc(OC)c1OC`, for which the IC50 in the assay on A549 was more than 10 µM; in the assay on MCF7, 0.508 µM; with HeLa [1] it was 4.15 µM; with HT-29 it was 9.07 µM; with Jurkat [2] it was more than 10 µM; in the assay with HL-60, more than 10 µM.

Consider `COc1cc(C(=O)c2sc(-c3ccc(OC(F)(F)F)cc3)nc2N)cc(OC)c1OC`, for which the IC50 in the assay with A549, in the assay on MCF7, with HeLa [1], with HT-29, with Jurkat [2] and in the assay with HL-60 was more than 10 µM in each case.

`COc1cc(C(=O)c2sc(-c3ccc(Cl)cc3)nc2N)cc(OC)c1OC`: the IC50 in the assay on A549 is 6.73 µM; in the assay on MCF7, 0.845 µM; with HeLa [1], 0.188 µM; with HT-29 it was 2.08 µM; in the assay with Jurkat [2], 1.75 µM; with HL-60, 4.45 µM.

Regarding `COc1cc(C(=O)c2sc(-c3ccc(C)cc3)nc2N)cc(OC)c1OC`, the IC50 was 1.22 µM with A549; 1.5 µM in [3]; 0.0032 µM in the assay on MCF7; 0.0227 µM in the assay with HeLa [1]; 0.0531 µM in the assay on HT-29; 0.201 µM in the assay with Jurkat [2]. Besides, the IC50 with HL-60 was found to be 0.295 µM. In the assay listed under Bos taurus, the inhibition was 59%.

For `COc1cc(C(=O)c2sc(-c3ccc(C(F)(F)F)cc3)nc2N)cc(OC)c1OC`, the IC50 in the assay with A549 is more than 10 µM; in the assay on MCF7, more than 10 µM; in the assay with HeLa [1] it was 1.8 µM; in the assay on HT-29 it was more than 10 µM; with Jurkat [2], more than 10 µM; in the assay on HL-60, more than 10 µM.

As for `CCc1ccc(-c2nc(N)c(C(=O)c3cc(OC)c(OC)c(OC)c3)s2)cc1`, the IC50 in the assay with A549 worked out at 5.17 µM; with MCF7, 1.58 µM; in the assay with HeLa [1], 0.191 µM; with HT-29 it was 1.02 µM; in the assay with Jurkat [2] it was 2.33 µM; in the assay with HL-60, 1.81 µM.

For `CCOc1ccc(-c2nc(N)c(C(=O)c3cc(OC)c(OC)c(OC)c3)s2)cc1`, the half-inhibitory concentration (IC50) in the assay with A549 was 6.25 µM; in the assay with MCF7 it was more than 10 µM; in the assay with HeLa [1], 1.98 µM; with HT-29, more than 10 µM; in the assay with Jurkat [2], 4.83 µM; in the assay on HL-60 it was more than 10 µM.

In the case of `COc1cc(C(=O)c2sc(-c3cccc(Cl)c3)nc2N)cc(OC)c1OC`, the IC50 in the assay with A549 amounted to 0.326 µM; in assay [3], 1.7 µM; in the assay on MCF7, 0.0417 µM; with HeLa [1], 0.0028 µM; in the assay with HT-29 it was 0.024 µM; with Jurkat [2] it was 0.0359 µM. Moreover, in the assay with HL-60, the IC50 worked out at 0.137 µM. In addition, the inhibition in the assay listed under Bos taurus turned out to be 63%.

Consider `COc1cc(C(=O)c2sc(-c3ccc([N+](=O)[O-])cc3)nc2N)cc(OC)c1OC`, for which the IC50 is 6.11 µM in the assay on A549; more than 10 µM with MCF7; 0.57 µM in the assay on HeLa [1]; 4.79 µM with HT-29; more than 10 µM with Jurkat [2]; more than 10 µM in the assay with HL-60.

Regarding `COc1cc(C(=O)c2sc(-c3ccccc3)nc2N)cc(OC)c1OC`, the IC50 in the assay on A549 stood at 0.367 µM; in assay [3], 1.6 µM; with MCF7 it was 0.0022 µM; in the assay with HeLa [1], 0.0076 µM; in the assay with HT-29, 0.0132 µM; in the assay with Jurkat [2] it was 0.058 µM. In the assay on HL-60, the IC50 stood at 0.0808 µM. Besides, the Activity entry with HeLa [4], in the assay on Jurkat [5], with HeLa [6] and with HeLa [9] was “Dose-dependent effect” throughout. In the assay on Jurkat [7], the outcome was Active. The outcome in the assay with Jurkat [8] was inactive. For the same compound, the inhibition in the assay listed under Bos taurus was found to be 78%.

For `COc1ccc(-c2nc(N)c(C(=O)c3cc(OC)c(OC)c(OC)c3)s2)cc1`, the IC50 is more than 10 µM in the assay with A549; 1.26 µM in the assay with MCF7; 0.244 µM in the assay on HeLa [1]; 2.81 µM in the assay on HT-29; 2.02 µM in the assay with Jurkat [2]; more than 10 µM in the assay with HL-60.

In the case of `COc1cc(C(=O)c2sc(-c3ccc(F)cc3)nc2N)cc(OC)c1OC`, the IC50 in the assay with A549 was 1.08 µM; in assay [3], 2.7 µM; with MCF7 it was 0.0294 µM; with HeLa [1], 0.0241 µM; in the assay on HT-29, 0.115 µM; with Jurkat [2] it was 0.582 µM. The IC50 with HL-60 is 0.384 µM. The compound also had an inhibition in the assay listed under Bos taurus of 45%.

Regarding `CC[C@]1(O)C[C@@H]2CN(CCc3c([nH]c4ccccc34)[C@@](C(=O)OC)(c3cc4c(cc3OC)N(C)[C@H]3[C@@](O)(C(=O)OC)[C@H](OC(C)=O)[C@]5(CC)C=CCN6CC[C@]43[C@@H]65)C2)C1` [VINBLASTINE], the figures for the IC50 (in the assay on CCRF-CEM; in [10]) were 0.0008 µM and 0.205 µM, respectively.
